Only some compounds are listed: those with a hit (about 2.7% of all), similar ones and a draw of the others.
CaV13 FRET inh = Primary screen for inhibitors of IQ motif and Ca2+-dependent inactivation inhibitor domain binding in CACNA1D, Förster resonance energy transfer in living cells, … | AID 743397 | inhibition, % at 12.3 µM | 340,000 tested, 0.098% active | HEK cells, CFP/YFP FRET ICDI-IQ, plate reader, 10 min; percent FRET-ratio fall versus neutral wells;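 active = mean replicate inhibition of at least 30% and at least 1% of replicates passing that level; inconclusive = only one of the two criteria is met; inactive = neither criterion is met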
S100A4 MyoIIA = inhibitors of human S100A4 binding to myosin IIA peptide; S100A4/TAMRA-MyoIIA peptide fluorescence polarization; P26447; 360,000 tested, 0.14% active; inhibition, % at 10.7 µM;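 active = mean inhibition of at least 70% across replicates, with every replicate also reaching that level; inconclusive = mean inhibition reaches 70% but some replicates fall short; inactive = mean inhibition below 70%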
Target sequence (P26447 whole entry, looked up): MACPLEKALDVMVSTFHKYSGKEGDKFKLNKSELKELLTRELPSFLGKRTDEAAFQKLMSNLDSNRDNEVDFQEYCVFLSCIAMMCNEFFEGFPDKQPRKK
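Material: S100A4 monomer protein / Buffer or medium: 50 mM HEPES pH 7.2, 10 mM CaCl2, 100 mM KCl / Times: 5 min incubation before reading / Benchmarks: neutral control DMSO, positive control TFP / Reagent: labelled myosin peptide probe, 5 nM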
SIRT5 inh = inhibitors of human sirtuin-5 desuccinylase | Q9NXA8 | Purified SirT5, succinyl-peptide AMC, trypsin-coupled fluorescence | inhibition, % at 15 µM | 330,000 tested, 1.1% active | AID 652115; in the data active = inhibition above about 15%; inconclusive = no clear call, values can overlap the other calls
AF4-AF9 inh = blocks AF4 peptide binding to human AF9. P42568. AlphaScreen, biotin-AF4 peptide binding to FLAG-AF9. inhibition, % at 10 µM. 350,000 tested, 0.47% active;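 active = every replicate reaching a set inhibition limit, whatever the replicate mean, cut at about 25% in these data; inconclusive = mean inhibition reaches that limit but some replicates miss it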
Target sequence (P42568 whole entry, looked up): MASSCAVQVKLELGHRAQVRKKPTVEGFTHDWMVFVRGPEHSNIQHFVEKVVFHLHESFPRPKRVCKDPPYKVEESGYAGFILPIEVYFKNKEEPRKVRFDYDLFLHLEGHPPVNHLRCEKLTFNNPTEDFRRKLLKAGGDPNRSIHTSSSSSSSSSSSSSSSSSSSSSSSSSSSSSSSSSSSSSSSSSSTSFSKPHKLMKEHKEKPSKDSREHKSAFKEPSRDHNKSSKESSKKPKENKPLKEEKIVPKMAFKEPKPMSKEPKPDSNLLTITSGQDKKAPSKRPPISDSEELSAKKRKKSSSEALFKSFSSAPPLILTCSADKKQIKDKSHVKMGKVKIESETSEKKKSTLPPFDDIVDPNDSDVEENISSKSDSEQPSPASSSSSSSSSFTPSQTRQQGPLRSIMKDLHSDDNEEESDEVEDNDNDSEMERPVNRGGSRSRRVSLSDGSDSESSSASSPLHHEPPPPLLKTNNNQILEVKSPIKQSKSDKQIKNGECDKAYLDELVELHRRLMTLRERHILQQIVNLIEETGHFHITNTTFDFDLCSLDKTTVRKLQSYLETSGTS
DENV2 CPE = inhibitors of DENV2 cytopathic effect | DENV2-infected cells, cytopathic effect rescue, plate reader | CPE inhibition, % at 9.99 µM | 350,000 tested, 1.7% active | AID 651640; in the data active = CPE inhibition above about 20%, passing the limit was not always enough; inconclusive = no clear call, values can overlap the other calls; tested in BHK-21 cells
Large screens that a line does not name were inactive; ! = repeats disagree.

CCS(=O)(=O)N[C@H]1CC[C@@H](CC(=O)Nc2ccc(-c3ccccc3)cc2)O[C@@H]1CO	none (no result: CaV13 FRET inh)
CCO[C@@H]1OC(C(=O)NC2CC2)=C[C@H](c2ccc(C(F)(F)F)cc2)[C@H]1CCCO	none
CCC(=O)N1[C@H](CO)[C@H](c2ccccc2)C12CN(C(=O)Nc1ccccc1F)C2	DENV2 CPE 27 (no result: CaV13 FRET inh)
C[C@@H]1CN([C@H](C)CO)C(=O)c2cc(NC(=O)Cc3ccccc3)ccc2O[C@@H](C)CCCCO[C@@H]1CN(C)C(=O)CCC(F)(F)F	none (no result: CaV13 FRET inh)
CC(C)NC(=O)N[C@@H]1CC[C@H](CC(=O)NCCCN(C)C)O[C@@H]1CO	none (no result: CaV13 FRET inh)
O=C(C[C@@H]1CC[C@H]2[C@@H](COC[C@@H](O)CN2C(=O)Nc2cc(Cl)cc(Cl)c2)O1)N1CCCCC1	none (no result: CaV13 FRET inh)
O=C1CCC/C=C/C[C@H](CC(=O)N(CCO)Cc2ccccc2)C(=O)N[C@@H](Cc2ccccc2)CO1	DENV2 CPE 25 (no result: SIRT5 inh)
COc1cccc(S(=O)(=O)N[C@@H]2CC[C@H](CCn3cc(-c4ccccc4OC)nn3)O[C@@H]2CO)c1	none (no result: CaV13 FRET inh)
C[C@@H]1CCCCO[C@@H](CN(C)C(=O)Nc2ccccc2)[C@@H](C)CN([C@H](C)CO)C(=O)c2cc(NC(=O)CCCCCC(=O)Nc3ccccc3N)ccc2O1	none (no result: CaV13 FRET inh)
O=C(O)C1CCCCC1C(=O)Nc1ccc(S(=O)(=O)N2CCCC2)cc1 (configuration not stated)	SIRT5 inh 17
COCC(=O)Nc1ccc2c(c1)[C@@H]1C[C@H](CC(=O)N(C)C)O[C@H](CO)[C@@H]1O2	none (no result: CaV13 FRET inh)
C[C@@H]1CN([C@H](C)CO)C(=O)c2cc(NC(=O)Nc3ccc(C(F)(F)F)cc3)ccc2O[C@@H]1CN(C)Cc1ccc(Cl)c(Cl)c1	DENV2 CPE 46 (no result: CaV13 FRET inh)
CC(C)NC(=O)Nc1ccc2c(c1)C(=O)N([C@H](C)CO)C[C@H](C)[C@H](CN(C)Cc1ccccc1)O2	none (no result: CaV13 FRET inh)
COc1ccc(NS(=O)(=O)c2ccc3c(c2)CCO3)cc1	none
O=C(N[C@@H]1CC[C@H](CCNS(=O)(=O)c2ccc(Cl)cc2)O[C@H]1CO)c1cnccn1	none (no result: CaV13 FRET inh)
COc1ccc(-c2cc(-c3ccc(Cl)cc3)c(C#N)c(SCC(=O)O)n2)cc1	DENV2 CPE 61
COc1cc(CN2C[C@@H]3N[C@H](C2)C3c2ccc(-c3ccccc3C)cc2)cc(OC)c1 (some centres not stated)	AF4-AF9 inh 27! (no result: CaV13 FRET inh)
C=CCOc1ccc(CNCc2cccnc2)cc1OCC	DENV2 CPE 22
C[C@H]1CN([C@@H](C)CO)S(=O)(=O)c2ccc(C3=CCCC3)cc2O[C@@H]1CN(C)Cc1cccnc1	DENV2 CPE 30 (no result: CaV13 FRET inh)
O=C(C[C@@H]1C=C[C@@H](NC(=O)c2ccncc2)[C@@H](CO)O1)NCC1CC1	none (no result: CaV13 FRET inh)
CS(=O)(=O)N(Cc1ccc(C(=O)NN=C2CCCC2)cc1)c1ccccc1	none (no result: S100A4 MyoIIA, SIRT5 inh, AF4-AF9 inh, DENV2 CPE)
CCN1[C@@H]2c3ccc(-c4ccncc4)c(=O)n3C[C@@H]2[C@@H](CO)[C@@H]1C(=O)NCc1ccccc1	none (no result: CaV13 FRET inh)
Cc1ccc(N=C2C(=O)Nc3ccc(Br)cc32)cc1	SIRT5 inh 15.3
O=C(CCN1CCCCC1)N[C@H]1CC[C@@H](CCNS(=O)(=O)c2ccc(F)cc2)O[C@H]1CO	DENV2 CPE 25 (no result: CaV13 FRET inh)
ClCCCc1cn(C[C@H]2CC[C@@H]([C@@H]3CC[C@H](Cn4cc(CCCCl)nn4)O3)O2)nn1	DENV2 CPE 22
CN(Cc1ccccc1)c1ccc(C(CC(N)=O)NC(=O)Cc2ccc(Br)cc2)cc1[N+](=O)[O-] (configuration not stated)	DENV2 CPE 135.9 (no result: SIRT5 inh)
COc1cccc(CN(C)C(=O)CN2C(=O)NC3(CCCc4ccccc43)C2=O)c1 (configuration not stated)	DENV2 CPE 73
C[C@H](CO)N1C[C@H](C)[C@H](CN(C)C(=O)C2CC2)Oc2ncc(-c3cccc(C#N)c3)cc2C1=O	none (no result: CaV13 FRET inh)
COc1ccc(C#Cc2ccc([C@@H]3[C@@H](CO)N4CCCCN(C(=O)Nc5ccc(F)cc5)C[C@@H]34)cc2)cc1	S100A4 MyoIIA 102 (no result: CaV13 FRET inh)
C=CCc1ccc(OCCCNC2CCCC2)c(OC)c1	none
C/C=C/c1ccc(C2[C@H]3CNC[C@@H]2N3Cc2nccs2)cc1 (some centres not stated)	DENV2 CPE 39! (no result: CaV13 FRET inh)
O=C(N[C@H]1CC[C@H](CCNS(=O)(=O)c2ccc(Cl)cc2)O[C@H]1CO)c1ccccn1	DENV2 CPE 60 (no result: CaV13 FRET inh, SIRT5 inh)
Cc1cccn2c(=O)c3cc(C#N)c(=NC(=O)c4cccs4)n(CC(C)C)c3nc12	CaV13 FRET inh active
COc1ccccc1-c1cccc(-c2nc(C(=O)Nc3nccs3)cc3c2[C@H](CCO)N(C(=O)CC2CC2)C3)c1	none (no result: CaV13 FRET inh)
COc1ccc(-c2ccccc2)cc1NC(=O)C1(C)CCN1C(=O)C(C)C (configuration not stated)	SIRT5 inh 22
Fc1ccc2nc(-c3ccc(CN4CCC(c5nc6ccccc6[nH]5)CC4)cc3)c(-c3ccccc3)nc2c1	none (no result: AF4-AF9 inh, DENV2 CPE)
COC(=O)C1=C(C)N(C)C(=NCc2cccc(C(F)(F)F)c2)NC1c1ccc(C(F)(F)F)cc1 (configuration not stated)	none (no result: SIRT5 inh)
CN(C[C@H]1N[C@H](CO)[C@H]1c1ccc(-c2cccc(F)c2)cc1)S(C)(=O)=O	none (no result: CaV13 FRET inh)
O=c1c2ccccc2n(CC(O)CN2CCCCC2)c2ccccc12 (configuration not stated)	CaV13 FRET inh active
C[C@@H]1CCCCO[C@@H](CN(C)C(=O)C2CCCCC2)[C@H](C)CN([C@@H](C)CO)C(=O)c2cc(NC(=O)Nc3ccc(F)cc3)ccc2O1	SIRT5 inh 19, DENV2 CPE 25 (no result: CaV13 FRET inh)
Cc1ccc(S(=O)(=O)Nc2cccc3c2O[C@@H](CN(C)Cc2ccc4c(c2)OCO4)[C@H](C)CN([C@H](C)CO)C3=O)cc1	none (no result: CaV13 FRET inh)
Fc1ccc2cnc(CCO[C@H]3CCCCO3)cc2c1	AF4-AF9 inh 49.3
C[C@H]1CCCCO[C@H](CN(C)C(=O)CCC(F)(F)F)[C@@H](C)CN([C@@H](C)CO)C(=O)c2cc(NS(=O)(=O)c3ccc(Cl)cc3)ccc2O1	SIRT5 inh 15 (no result: CaV13 FRET inh)
CC(C)NC(=O)Nc1ccc2c(c1)C(=O)N([C@H](C)CO)C[C@@H](C)[C@@H](CN(C)C(=O)c1ccccc1)OCCCC[C@H](C)O2	none (no result: CaV13 FRET inh)
COc1ccc2c3c(n(C)c2c1)[C@H](CO)NCC31CCN(C(=O)c2ccc(F)cc2)CC1	none (no result: CaV13 FRET inh)

Screening results: PubChem BioAssay, Broad Institute
